Source: ChEMBL document CHEMBL3421533, “The Discovery of Orally Bioavailable Tyrosine Threonine Kinase (TTK) Inhibitors: 3-(4-(heterocyclyl)phenyl)-1H-indazole-5-carboxamides as Anticancer Agents” (J Med Chem, 2015)

How the values were obtained:
[1] = target: T1, Dual specificity protein kinase TTK (Homo sapiens, UniProt P33981); assay: Inhibition of amino terminal GST-fused full length human TTK using His6-SUMO-TTK-N as substrate preincubated for 15 mins prior to ATP addition by indirect ELISA detection system
T1 sequence (P33981 whole entry): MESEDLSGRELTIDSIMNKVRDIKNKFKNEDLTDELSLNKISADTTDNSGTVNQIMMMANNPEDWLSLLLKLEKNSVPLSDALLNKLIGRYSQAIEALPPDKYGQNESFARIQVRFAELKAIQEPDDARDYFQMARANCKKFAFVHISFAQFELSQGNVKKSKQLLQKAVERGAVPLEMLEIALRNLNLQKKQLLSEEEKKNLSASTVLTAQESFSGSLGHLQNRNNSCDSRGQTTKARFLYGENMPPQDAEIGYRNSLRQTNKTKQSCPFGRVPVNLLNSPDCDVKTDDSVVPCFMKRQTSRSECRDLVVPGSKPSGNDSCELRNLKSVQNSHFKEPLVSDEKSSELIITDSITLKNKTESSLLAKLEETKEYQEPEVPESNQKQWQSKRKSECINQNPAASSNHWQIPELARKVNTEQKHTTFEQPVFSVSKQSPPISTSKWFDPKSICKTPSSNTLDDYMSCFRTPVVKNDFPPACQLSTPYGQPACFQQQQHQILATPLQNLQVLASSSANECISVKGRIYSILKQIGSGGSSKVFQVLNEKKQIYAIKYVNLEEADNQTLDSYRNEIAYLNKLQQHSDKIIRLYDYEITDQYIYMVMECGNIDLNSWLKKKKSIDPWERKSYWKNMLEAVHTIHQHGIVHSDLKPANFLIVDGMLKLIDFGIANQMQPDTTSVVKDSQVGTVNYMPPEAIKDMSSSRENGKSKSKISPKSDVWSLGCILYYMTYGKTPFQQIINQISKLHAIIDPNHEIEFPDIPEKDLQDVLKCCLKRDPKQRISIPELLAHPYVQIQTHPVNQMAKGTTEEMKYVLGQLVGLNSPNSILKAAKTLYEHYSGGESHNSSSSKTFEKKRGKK

[2] = Cytotoxicity against human HCT116 cells after 5 days by sulforhodamine B assay; format: functional, HCT-116; conditions: Homo sapiens, HCT-116, 120 h
Method in brief: (§1)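 Cancer lines were seeded at 800–6000 cells per well according to growth rate, 24 h before compound overlay. After culture, cells were fixed in situ and stained with sulforhodamine B. GI50 values were derived by curve fitting.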

MDA-MB-468 = assay: Cytotoxicity against human MDA-MB-468 cells after 5 days by sulforhodamine B assay; format: functional; method in brief: as §1
[3] = target: Aurora kinase B/Inner centromere protein (Homo sapiens, UniProt Q96GD4); assay: Inhibition of AURKB/INCENP (unknown origin) preincubated for 15 mins prior to ATP addition by FRET-based homogenous assay; format: protein-complex assay
Method in brief: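 The enzyme was AURKB/INCENP in a FRET-based homogeneous assay run to kit specifications, with ATP at 128 μM. […] Each IC50 came from a single determination, reported with its standard fitting error.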

[4] = Cmax in athymic CD1 nude mouse at 10 mg/kg, po by LC-MS/MS analysis; format: ADME, organism-based; parameters: dose 10 mg/kg, route oral; conditions: athymic CD1 nude, in vivo
[5] = AUC in athymic CD1 nude mouse at 10 mg/kg, po by LC-MS/MS analysis; format: ADME, organism-based; parameters: dose 10 mg/kg, route oral; conditions: plasma
[6] = Cytotoxicity against human OVCAR3 cells after 5 days by sulforhodamine B assay; format: functional, OVCAR-3
Cytochrome P450 3A4 = Cytochrome P450 3A4 (Homo sapiens, UniProt P08684); assay: Inhibition of human CYP3A4 using BFC as substrate preincubated for 10 mins followed by enzyme/substrate addition measured after 30 mins by fluorescence assay; format: ADME
[7] = Half life in mouse liver microsomes at 1 uM by LC-MS analysis; format: ADME; conditions: liver microsomes
[8] = Half life in rat liver microsomes at 1 uM by LC-MS analysis; format: ADME; conditions: liver microsomes
[9] = AUCinfinity in athymic CD1 nude mouse at 10 mg/kg, po by LC-MS/MS analysis; format: ADME, organism-based, Plasma; parameters: time infinity, dose 10 mg/kg, route oral; conditions: athymic CD1 nude, plasma
[10] = Clearance in Sprague-Dawley rat at 1 mg/kg, iv by LC-MS/MS analysis; format: ADME, organism-based; parameters: dose 1 mg/kg, route intravenous; conditions: in vivo
[11] = Half life in Sprague-Dawley rat at 1 mg/kg, iv by LC-MS/MS analysis; format: ADME, organism-based; parameters: dose 1 mg/kg, route intravenous; conditions: in vivo
[12] = AUCinfinity in Sprague-Dawley rat at 1 mg/kg, iv by LC-MS/MS analysis; format: ADME, organism-based; parameters: time infinity, dose 1 mg/kg, route intravenous; conditions: plasma
[13] = AUCinfinity in Sprague-Dawley rat at 5 mg/kg, po by LC-MS/MS analysis; format: ADME, organism-based; parameters: time infinity, dose 5 mg/kg, route oral; conditions: plasma
[14] = Oral bioavailability in Sprague-Dawley rat at 5 mg/kg by LC-MS/MS analysis; format: ADME, organism-based; conditions: in vivo
Homo sapiens = species on record: Homo sapiens; assay: Selectivity ratio of IC50 for AURKB/INCENP (unknown origin) to IC50 for amino terminal GST-fused full length human TTK
[15] = Homo sapiens, MDA-MB-468, 120 h

Chain of Cytochrome P450 3A4 (P08684 whole entry): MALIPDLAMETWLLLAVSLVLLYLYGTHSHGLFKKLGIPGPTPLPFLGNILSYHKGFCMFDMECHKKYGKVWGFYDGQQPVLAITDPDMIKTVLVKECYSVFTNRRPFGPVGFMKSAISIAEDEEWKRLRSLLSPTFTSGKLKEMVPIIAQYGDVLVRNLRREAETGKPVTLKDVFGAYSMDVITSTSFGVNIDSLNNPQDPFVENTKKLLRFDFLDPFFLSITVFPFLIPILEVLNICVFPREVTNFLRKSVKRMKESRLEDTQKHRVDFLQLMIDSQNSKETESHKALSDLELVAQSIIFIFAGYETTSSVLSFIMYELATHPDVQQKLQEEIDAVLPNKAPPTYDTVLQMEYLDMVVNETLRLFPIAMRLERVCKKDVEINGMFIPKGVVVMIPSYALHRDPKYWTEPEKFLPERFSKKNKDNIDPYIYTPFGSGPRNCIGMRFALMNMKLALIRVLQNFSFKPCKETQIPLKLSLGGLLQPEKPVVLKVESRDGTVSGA
Chain of Aurora kinase B/Inner centromere protein (Q96GD4 whole entry): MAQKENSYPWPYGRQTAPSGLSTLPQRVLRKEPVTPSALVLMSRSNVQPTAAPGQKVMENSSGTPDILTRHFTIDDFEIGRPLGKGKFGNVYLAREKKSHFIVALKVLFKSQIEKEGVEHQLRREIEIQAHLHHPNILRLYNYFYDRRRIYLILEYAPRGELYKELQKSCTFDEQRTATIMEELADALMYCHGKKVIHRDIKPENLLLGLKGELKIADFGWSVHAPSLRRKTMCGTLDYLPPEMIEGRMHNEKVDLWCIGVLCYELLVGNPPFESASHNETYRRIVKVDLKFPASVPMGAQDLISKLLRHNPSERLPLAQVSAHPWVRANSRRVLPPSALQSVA
Chain of Aurora kinase B/Inner centromere protein (Q9NQS7 whole entry, further chain): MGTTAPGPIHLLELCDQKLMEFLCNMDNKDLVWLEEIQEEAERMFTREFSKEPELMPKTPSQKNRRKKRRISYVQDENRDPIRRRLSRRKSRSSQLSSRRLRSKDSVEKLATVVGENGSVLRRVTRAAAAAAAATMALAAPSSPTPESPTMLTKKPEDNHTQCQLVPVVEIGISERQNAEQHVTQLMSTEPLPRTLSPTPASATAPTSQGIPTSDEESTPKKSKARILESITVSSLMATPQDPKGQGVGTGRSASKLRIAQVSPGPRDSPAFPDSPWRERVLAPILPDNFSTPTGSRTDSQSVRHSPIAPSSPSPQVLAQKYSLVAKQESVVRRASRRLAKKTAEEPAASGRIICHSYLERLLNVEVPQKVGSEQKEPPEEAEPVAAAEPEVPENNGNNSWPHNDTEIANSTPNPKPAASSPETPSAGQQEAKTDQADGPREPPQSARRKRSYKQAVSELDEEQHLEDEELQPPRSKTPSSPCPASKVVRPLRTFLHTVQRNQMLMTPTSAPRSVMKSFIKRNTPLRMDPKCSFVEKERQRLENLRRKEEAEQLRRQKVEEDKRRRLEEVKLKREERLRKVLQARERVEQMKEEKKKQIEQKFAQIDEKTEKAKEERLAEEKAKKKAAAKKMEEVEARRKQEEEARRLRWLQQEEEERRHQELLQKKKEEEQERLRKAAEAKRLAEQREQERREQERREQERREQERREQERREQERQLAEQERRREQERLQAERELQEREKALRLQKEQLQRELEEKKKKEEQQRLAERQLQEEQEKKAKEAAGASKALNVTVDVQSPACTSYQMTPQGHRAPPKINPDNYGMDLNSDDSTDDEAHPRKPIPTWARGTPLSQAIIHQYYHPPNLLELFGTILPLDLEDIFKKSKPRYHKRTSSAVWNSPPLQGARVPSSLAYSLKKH

SMILES | IC50 [1] | GI50 [2] | GI50 (MDA-MB-468; [15]) | IC50 [3] | Cmax [4] | AUC [5] | GI50 ([6]; Homo sapiens, OVCAR-3, 120 h) | IC50 (Cytochrome P450 3A4) | half-life at 1 µM [7] | half-life at 1 µM [8] | AUC(0-inf) [9] | clearance [10] | half-life [11] | AUC(0-inf) [12] | AUC(0-inf) [13] | bioavailability [14] | Ratio IC50 (Homo sapiens) | GI50 (MDA-MB-468) | GI50 [6]
CN1CCN(c2ccc(-c3n[nH]c4ccc(C(=O)NCC5(N6CCOCC6)CCCCC5)cc34)cc2)CC1 | 0.0076 µM | 0.012 µM | 0.18 µM | 0.44 µM | 160 ng/mL | 480 ng·h/mL | – | – | – | – | – | – | – | – | – | – | – | – | –
O=C(N[C@@H](c1ccccn1)C1CC1)c1ccc2[nH]nc(-c3ccc(N4C5CCC4COC5)cc3)c2c1 | 0.002 µM | 0.021 µM | 0.13 µM | 1.2 µM | 1500 ng/mL | – | 0.15 µM | 1.4 µM | > 60 min | > 60 min | 2100 ng·h/mL | 71 mL/min/kg | 24 min | 240 ng·h/mL | 890 ng·h/mL | 75% | – | – | –
O=C(N[C@H](c1ccccn1)C1CCCC1)c1ccc2[nH]nc(-c3ccc(N4C5CCC4COC5)cc3)c2c1 | – | – | – | 1.4 µM | – | – | – | 0.93 µM | – | – | – | – | – | – | – | 39% | – | – | –
CC(C)[C@H](NC(=O)c1ccc2[nH]nc(-c3ccc(N4[C@H]5CC[C@H]4CC(O)C5)cc3)c2c1)c1ccccc1Cl (some centres undefined) | 0.006 µM | 0.009 µM | 0.021 µM | > 6.3 µM | 330 ng/mL | – | 0.007 µM | – | 34 min | > 60 min | 620 ng·h/mL | – | – | – | – | – | > 100 | – | –
O=C(N[C@H](c1ccccc1)C1CC1)c1ccc2[nH]nc(-c3ccc(N4[C@H]5CC[C@H]4CC(O)C5)cc3)c2c1 (some centres undefined) | 0.0028 µM | 0.022 µM | 0.07 µM | 1.1 µM | 480 ng/mL | – | 0.12 µM | – | 47 min | 35 min | 670 ng·h/mL | – | – | – | – | – | > 100 | – | –
O=C(N[C@@H](c1ccccn1)C1CCCC1)c1ccc2[nH]nc(-c3ccc(N4[C@H]5CC[C@H]4CC(O)C5)cc3)c2c1 (some centres undefined) | 0.0041 µM | 0.015 µM | 0.03 µM | 1.8 µM | – | – | 0.09 µM | 0.23 µM | > 60 min | 22 min | – | – | – | – | – | – | > 100 | – | –
O=C(N[C@H](c1ncccn1)C1CCCC1)c1ccc2[nH]nc(-c3ccc(N4[C@H]5CC[C@H]4CC(O)C5)cc3)c2c1 (some centres undefined) | 0.0011 µM | 0.001 µM | 0.014 µM | 0.62 µM | 750 ng/mL | – | 0.02 µM | – | > 60 min | > 60 min | 970 ng·h/mL | 125 mL/min/kg | 43.8 min | 130 ng·h/mL | 140 ng·h/mL | 21% | – | – | –
O=C(N[C@H](CC1CC1)c1ccccn1)c1ccc2[nH]nc(-c3ccc(N4[C@H]5CC[C@H]4CC(O)C5)cc3)c2c1 (some centres undefined) | 0.0015 µM | 0.016 µM | 0.027 µM | 1.2 µM | 1200 ng/mL | – | – | 1.3 µM | > 60 min | > 60 min | 1900 ng·h/mL | 57 mL/min/kg | 22.8 min | 290 ng·h/mL | 270 ng·h/mL | 19% | > 100 | – | –
O=C(N[C@@H](c1ccccn1)C1CCCC1)c1ccc2[nH]nc(-c3ccc(N4[C@H]5COC[C@H]4CC(O)C5)cc3)c2c1 (some centres undefined) | 0.0022 µM | 0.015 µM | 0.14 µM | 0.74 µM | – | – | 0.16 µM | 0.33 µM | 60 min | 33 min | – | – | – | – | – | – | > 100 | – | –
NS(=O)(=O)c1cccc(-c2n[nH]c3ccc(NC(=O)C(c4ccsc4)N4CCCC4)cc23)c1 (racemic) | – | 0.039 µM | 0.087 µM | – | 7 ng/mL | 25 ng·h/mL | – | – | – | – | – | – | – | – | – | – | – | – | –
O=C(NC(c1ccccc1)C1CC1)c1ccc2[nH]nc(-c3ccc(N4CCOCC4)cc3)c2c1 (racemic) | 0.017 µM | 0.086 µM | 0.33 µM | 0.19 µM | 3900 ng/mL | 13500 ng·h/mL | – | – | – | – | – | – | – | – | – | – | – | – | –
CN1CCN(c2ccc(-c3n[nH]c4ccc(NC(=O)C(c5ccsc5)N5CCCC5)cc34)cc2)CC1 (racemic) | 0.0074 µM | 0.057 µM | 0.25 µM | – | 180 ng/mL | 590 ng·h/mL | – | – | – | – | – | – | – | – | – | – | – | – | –
O=C(Nc1ccc2[nH]nc(-c3ccc(N4CCOCC4)cc3)c2c1)C(c1ccsc1)N1CCCC1 (racemic) | 0.011 µM | 0.027 µM | 0.16 µM | – | 3500 ng/mL | 7900 ng·h/mL | – | – | – | – | – | – | – | – | – | – | – | – | –
O=CN1[C@@H]2CC[C@H]1C[C@@H](Oc1ccc(-c3n[nH]c4ccc(C(=O)NC(c5ccsc5)C5CCC5)cc34)cc1)C2 (mixture of isomers) | 0.0025 µM | 0.041 µM | 0.11 µM | 1.2 µM | 33 ng/mL | 30 ng·h/mL | – | – | – | – | – | – | – | – | – | – | – | – | –
CC(C)CC(NC(=O)c1ccc2[nH]nc(-c3ccc(O[C@H]4C[C@H]5CC[C@@H](C4)N5C=O)cc3)c2c1)c1ccccn1 (mixture of isomers) | 0.003 µM | 0.064 µM | 0.15 µM | 0.3 µM | 280 ng/mL | 660 ng·h/mL | – | 0.41 µM | – | – | – | – | – | – | – | – | – | – | –
O=C(N[C@H](c1ccccn1)C1CC1)c1ccc2[nH]nc(-c3ccc(N4[C@H]5CC[C@H]4CC(O)C5)cc3)c2c1 (stereo in doubt; 74) | 0.0012 µM | 0.018 µM | – | 0.53 µM | 1600 ng/mL | – | – | 2.1 µM | > 60 min | > 60 min | 1600 ng·h/mL | – | – | – | – | – | – | 0.016 µM | 0.02 µM
